Test results taken from ChEMBL document CHEMBL4715825, “Synthesis and biological evaluations of marine oxohexadecenoic acids: PPARα/γ dual agonism and anti-diabetic target gene effects” (Eur J Med Chem, 2018).
The source made the active and inactive calls. The calls are words filed in the database; no cut-off is given here.

Columns and labels:
[1] = molecular target: T1, Peroxisome proliferator-activated receptor gamma (Homo sapiens) (UniProt P37231); experiment: Agonist activity at human PPARgamma in 8 day differentiated human SGBS cells assessed as increase in ADIPOQ gene expression at 25 uM incubated for 24 hrs by SYBR-green based qPCR analysis; assay type: cell-based; settings: filed as agonist
T1 sequence (whole entry): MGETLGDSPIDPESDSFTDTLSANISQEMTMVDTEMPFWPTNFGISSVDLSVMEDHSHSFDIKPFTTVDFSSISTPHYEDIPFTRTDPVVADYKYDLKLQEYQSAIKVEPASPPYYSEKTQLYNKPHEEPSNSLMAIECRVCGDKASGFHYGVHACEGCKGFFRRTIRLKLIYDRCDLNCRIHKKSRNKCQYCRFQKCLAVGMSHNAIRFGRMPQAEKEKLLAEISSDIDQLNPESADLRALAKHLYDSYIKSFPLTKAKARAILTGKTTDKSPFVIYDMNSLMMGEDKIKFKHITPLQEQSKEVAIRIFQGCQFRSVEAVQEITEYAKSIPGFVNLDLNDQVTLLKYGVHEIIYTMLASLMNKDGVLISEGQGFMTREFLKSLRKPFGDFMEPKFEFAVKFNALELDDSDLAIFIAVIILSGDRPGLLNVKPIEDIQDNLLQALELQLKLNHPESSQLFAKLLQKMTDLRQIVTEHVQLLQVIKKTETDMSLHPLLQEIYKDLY
Procedure, shortened: (§1)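 SGBS preadipocytes were seeded at passage P6-P8 and grown to confluence. They were differentiated for 4 days in Quickdiff (3FC plus dexamethasone, IBMX and rosiglitazone), then kept in 3FC with medium renewed every fourth day. On day 8, cells were stimulated for 24 h in 3FC with compound:BSA or rosiglitazone. SYBR-green qPCR used gene-specific primers. Data are mean ± SEM of three biological replicates in duplicate.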

SGBS [2] = experiment: Induction of adipogenesis in 8 day differentiated human SGBS cells assessed as increase in CEBPA mRNA expression at 25 uM measured upto 12 days by qRT-PCR analysis; assay type: functional, cell-based; settings: time day <=12
Procedure, shortened: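 SGBS cells were grown to confluence (day 0). Quickdiff medium was supplemented with compound or rosiglitazone for 4 days, followed by 3FC medium. DMSO or DMSO:BSA served as control. RNA was harvested on days 0, 4, 8 and 12, and expression was measured by SYBR-green qPCR. Data are mean ± SEM of at least three biological replicates in duplicate.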

COS-1 = experiment: Agonist activity at recombinant full length human PPARalpha/gamma/RXRalpha expressed in African green monkey COS-1 cells assessed as induction of PLIN1 driven luciferase reporter activity at 25 uM incubated for 18 hrs by dual luciferase reporter gene assay; assay type: cell-based; settings: filed as agonist
Procedure, shortened: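 COS-1 cells were kept in DMEM/10% FBS at 37 °C, 5% CO2, and seeded at 7×10^4 per well. After 24 h they were lipofected with full-length PPAR and RXR expression plasmids, a PLIN1- or CPT1A-driven luciferase reporter and pRL-CMV Renilla control. Compound in DMSO (final 0.1%) was added 5 h later. After 18 h, cells were lysed for Dual-Luciferase readout. Three biological replicates were run in quadruplicate.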

SGBS [3] = experiment: Induction of adipogenesis in 8 day differentiated human SGBS cells assessed as increase in volume of lipid droplets at 25 uM measured upto 12 days by oil-O-red staining based inverted microscopic analysis; assay type: functional, cell-based; settings: time day <=12
Procedure, shortened: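 SGBS cells were differentiated in Quickdiff for 4 days, supplemented with 25 µM oxo-fatty acid or 2 µM rosiglitazone, then in 3FC to day 8. Controls were DMSO (0.025%) or BSA (4.2 µM). Cells were fixed in 4% paraformaldehyde for 15 min and stained 15 min with Oil Red O for neutral lipids. They were imaged by inverted microscope at 10× and 40×. Three biological replicates were run in duplicate.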

[4] = molecular target: T2, Peroxisome proliferator-activated receptor alpha (Homo sapiens) (UniProt Q07869); experiment: Agonist activity at human PPARalpha in human HuH-7 cells assessed as increase in ACSL3 gene expression at 50 uM incubated for 24 hrs by SYBR-green based qPCR analysis; assay type: cell-based; settings: filed as agonist
T2 sequence (whole entry): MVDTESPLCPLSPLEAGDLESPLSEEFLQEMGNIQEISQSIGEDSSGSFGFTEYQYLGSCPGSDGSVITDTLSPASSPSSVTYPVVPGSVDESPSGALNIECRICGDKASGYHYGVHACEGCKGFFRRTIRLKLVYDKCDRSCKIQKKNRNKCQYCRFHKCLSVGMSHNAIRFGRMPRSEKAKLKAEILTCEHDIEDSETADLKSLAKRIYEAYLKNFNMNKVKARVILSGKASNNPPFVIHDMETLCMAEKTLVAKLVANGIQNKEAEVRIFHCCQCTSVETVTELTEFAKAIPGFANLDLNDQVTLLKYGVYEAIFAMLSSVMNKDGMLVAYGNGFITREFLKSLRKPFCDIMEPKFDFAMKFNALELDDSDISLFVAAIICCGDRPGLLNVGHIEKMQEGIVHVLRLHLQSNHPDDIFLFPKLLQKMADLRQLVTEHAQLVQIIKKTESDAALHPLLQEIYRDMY
Procedure, shortened: (§2)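 Cells were seeded at 2×10^5 per well and treated 24 h later with compound in DMSO (final 0.1%). The next day, cells were washed and scraped into RLT buffer. RNA was isolated, and target gene mRNA was quantified by SYBR-green qPCR with specific primers.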

[5] = molecular target: T3, Peroxisome proliferator-activated receptor gamma (Homo sapiens, UniProt P37231); experiment: Agonist activity at recombinant human PPARgamma LBD (205 to 505 residues) expressed in African green monkey COS-1 cells incubated for 18 hrs by luciferase reporter gene assay; assay type: cell-based
T3 sequence (P37231 whole entry): T1 sequence (whole entry)
Procedure, shortened: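 Transient Gal4 one-hybrid assay in COS-1 cells (7×10^4 per well), transfected 24 h after seeding. Plasmids were Gal4-DBD fused to the human nuclear receptor LBD, a 5×UAS-SV40 luciferase reporter and pRL-CMV Renilla control. Ligand in DMSO (final 0.1%) was added 5 h post-transfection. Dual-luciferase activity was read after 18 h, expressed as RLU, from three biological replicates in quadruplicate.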

[6] = molecular target: T1, Peroxisome proliferator-activated receptor gamma (Homo sapiens); experiment: Agonist activity at human PPARgamma in 8 day differentiated human SGBS cells assessed as decrease in CXCL1 gene expression at 25 uM incubated for 24 hrs by SYBR-green based qPCR analysis; assay type: cell-based; settings: filed as agonist
[7] = molecular target: T2, Peroxisome proliferator-activated receptor alpha (Homo sapiens); experiment: Agonist activity at human PPARalpha in human HuH-7 cells assessed as increase in PLIN1 gene expression at 50 uM incubated for 24 hrs by SYBR-green based qPCR analysis; assay type: cell-based; settings: filed as agonist; procedure, shortened: as §2
[8] = molecular target: T2, Peroxisome proliferator-activated receptor alpha (Homo sapiens); experiment: Agonist activity at human PPARalpha in 8 day differentiated human SGBS cells assessed as increase in ANGPTL4 gene expression at 25 uM incubated for 24 hrs by SYBR-green based qPCR analysis; assay type: cell-based; settings: filed as agonist; procedure, shortened: as §1

Activity [1] | Activity [4] | EC50 [5] [µM] | Activity [6] | Activity [7] | Activity [8] | Compound | Activity (SGBS [2]) | Activity (COS-1) | Activity (SGBS [3])
Active | Active | 10 | Active |  |  | CCCCCCCC(=O)/C=C/CCCCCC(=O)O | Active | Active | Active
Active |  | 8.5 | Active | Active | Active | CCCCC/C=C/C(=O)CCCCCCCC(=O)O | Active |  | Active
